≈ marks a conversion by molar mass, not a printed value. Calls of active or inactive are those of the source. No cut-off for these calls is given here.
Assays:
Rattus norvegicus [1] = test: […] clearance in rat at 3.5 umol/kg, iv; type: ADME, organism-based; details: in vivo
Outline: (§1)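 IV dosing in male fasted rats, doses in μmol/kg; mean Vss, half-life and clearance derived; number of rats per compound reported.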

[2] = Half life in rat at 3.5 umol/kg, iv; type: ADME, organism-based; details: in vivo; outline: as §1
[3] = Volume of distribution at steady state in rat at 3.5 umol/kg, iv; type: ADME, organism-based; details: in vivo, read-out: Vdss
Outline: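 Male fasted rats given a single IV dose. Volume of distribution taken as the mean from plasma sampling after the IV dose. Animals per compound: 1 to 7.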

[4] = Intrinsic clearance in rat liver microsomes; type: ADME; details: read-out: CLH
[5] = Intrinsic clearance in human liver microsomes; type: ADME; details: read-out: CLH
Outline: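 Human liver microsomal clearance, expressed as μL/min/mg.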

[6] = Apparent permeability from apical to basolateral side in MDCK cells; type: ADME, cell-based, Canis lupus familiaris; details: dog
Outline: (§2)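 MDCK monolayers; A-to-B Papp in 1 × 10⁻⁶ cm/s; efflux taken as ratio of A-to-B Papp over B-to-A Papp.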

[7] = Percentage unbound in human plasma; type: ADME, cell-free
Outline: (§3)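 Plasma protein binding in human or rat plasma, expressed as percent free.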

[8] = Equilibrium solubility of the compound at pH 7.4; type: physicochemical; details: buffer
[9] = Octanol-water partition coefficient, log D of the compound by shake flask HPLC analysis; type: physicochemical
Outline: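 logD between octanol and water by shake-flask with HPLC analysis.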

Histamine H3 receptor [10] = molecular target: T1, Histamine H3 receptor (Homo sapiens, UniProt Q9Y5N1); test: Antagonist activity at human histamine H3 receptor long form expressed in CHOK1 cells assessed as inhibition of R-alpha-methylhistamine-induced [35S]GTPgammaS binding after 3 hrs by scintillation proximity assay; type: functional, cell-based, CHO-K1
Outline: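 Membranes from CHO-K1 cells stably expressing human H3R long form (445 aa) incubated 3 h with test compound, 25 nM R-α-methylhistamine, 10 μM GDP, 0.2 nM [35S]GTPγS and WGA PVT SPA beads; bead-bound [35S]GTPγS counted by scintillation. Average of n > 2, standard error <20%.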

[11] = molecular target: Voltage-gated inwardly rectifying potassium channel KCNH2 (Homo sapiens, UniProt Q12809); test: Inhibition of human ERG expressed in CHOK1 cells by electrophysiological analysis
Histamine H3 receptor [12] = molecular target: T1, Histamine H3 receptor; test: Displacement of [3H]-N-alpha-methylhistamine from human histamine H3 receptor expressed in CHOK1 cells after 1.5 hrs by scintillation proximity assay; type: cell-based, CHO-K1
Outline: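 Human H3R-CHO-K1 membranes incubated 1.5 h with test compound and [3H]-N-α-methylhistamine in SPA format; nonspecific binding defined with 10 μM imetit; bead-bound radioligand counted. Average of n > 2, standard error <50%.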

[13] = Percentage unbound in rat plasma; type: ADME, cell-free; outline: as §3
Histamine H3 receptor [14] = molecular target: T1, Histamine H3 receptor; test: Inverse agonist activity at human histamine H3 receptor long form expressed in CHOK1 cells assessed as reduction in [35S]GTPgammaS binding after 3 hrs by scintillation proximity assay; type: functional, cell-based; details: CHO-K1
Outline: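 Basal [35S]GTPγS binding, without agonist stimulation, to membranes expressing recombinant human H3R.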

MDCK = test: Efflux ratio of apparent permeability from apical to basolateral side over basolateral to apical side in MDCK cells; type: ADME, cell-based, Canis lupus familiaris; details: dog; outline: as §2
Rattus norvegicus [15] = test: […] clearance in rat at 2.3 umol/kg, iv; type: ADME, organism-based; details: in vivo; outline: as §1
[16] = Half life in rat at 2.3 umol/kg, iv; type: ADME, organism-based; details: in vivo; outline: as §1
[17] = Volume of distribution at steady state in rat at 2.3 umol/kg, iv; type: ADME, organism-based; details: in vivo, read-out: Vdss; outline: as §1
Rattus norvegicus [18] = test: […] clearance in rat at 1.8 umol/kg, iv; type: ADME, organism-based; details: in vivo; outline: as §1
[19] = Half life in rat at 1.8 umol/kg, iv; type: ADME, organism-based; details: in vivo; outline: as §1
[20] = Volume of distribution at steady state in rat at 1.8 umol/kg, iv; type: ADME, organism-based; details: in vivo, read-out: Vdss; outline: as §1

T1 sequence (Q9Y5N1 whole entry): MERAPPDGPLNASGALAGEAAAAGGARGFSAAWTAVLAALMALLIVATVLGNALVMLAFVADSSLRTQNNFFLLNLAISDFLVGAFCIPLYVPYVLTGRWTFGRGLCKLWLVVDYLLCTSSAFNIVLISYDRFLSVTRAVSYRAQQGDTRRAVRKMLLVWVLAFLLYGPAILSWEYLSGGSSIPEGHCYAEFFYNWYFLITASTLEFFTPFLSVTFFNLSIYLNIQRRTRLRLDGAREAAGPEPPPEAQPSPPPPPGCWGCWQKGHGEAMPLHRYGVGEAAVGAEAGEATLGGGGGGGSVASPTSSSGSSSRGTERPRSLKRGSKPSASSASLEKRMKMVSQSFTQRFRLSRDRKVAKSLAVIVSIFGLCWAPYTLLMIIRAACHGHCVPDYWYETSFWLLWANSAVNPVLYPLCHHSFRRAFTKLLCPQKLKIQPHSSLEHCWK
Chain of Voltage-gated inwardly rectifying potassium channel KCNH2 (Q12809 whole entry): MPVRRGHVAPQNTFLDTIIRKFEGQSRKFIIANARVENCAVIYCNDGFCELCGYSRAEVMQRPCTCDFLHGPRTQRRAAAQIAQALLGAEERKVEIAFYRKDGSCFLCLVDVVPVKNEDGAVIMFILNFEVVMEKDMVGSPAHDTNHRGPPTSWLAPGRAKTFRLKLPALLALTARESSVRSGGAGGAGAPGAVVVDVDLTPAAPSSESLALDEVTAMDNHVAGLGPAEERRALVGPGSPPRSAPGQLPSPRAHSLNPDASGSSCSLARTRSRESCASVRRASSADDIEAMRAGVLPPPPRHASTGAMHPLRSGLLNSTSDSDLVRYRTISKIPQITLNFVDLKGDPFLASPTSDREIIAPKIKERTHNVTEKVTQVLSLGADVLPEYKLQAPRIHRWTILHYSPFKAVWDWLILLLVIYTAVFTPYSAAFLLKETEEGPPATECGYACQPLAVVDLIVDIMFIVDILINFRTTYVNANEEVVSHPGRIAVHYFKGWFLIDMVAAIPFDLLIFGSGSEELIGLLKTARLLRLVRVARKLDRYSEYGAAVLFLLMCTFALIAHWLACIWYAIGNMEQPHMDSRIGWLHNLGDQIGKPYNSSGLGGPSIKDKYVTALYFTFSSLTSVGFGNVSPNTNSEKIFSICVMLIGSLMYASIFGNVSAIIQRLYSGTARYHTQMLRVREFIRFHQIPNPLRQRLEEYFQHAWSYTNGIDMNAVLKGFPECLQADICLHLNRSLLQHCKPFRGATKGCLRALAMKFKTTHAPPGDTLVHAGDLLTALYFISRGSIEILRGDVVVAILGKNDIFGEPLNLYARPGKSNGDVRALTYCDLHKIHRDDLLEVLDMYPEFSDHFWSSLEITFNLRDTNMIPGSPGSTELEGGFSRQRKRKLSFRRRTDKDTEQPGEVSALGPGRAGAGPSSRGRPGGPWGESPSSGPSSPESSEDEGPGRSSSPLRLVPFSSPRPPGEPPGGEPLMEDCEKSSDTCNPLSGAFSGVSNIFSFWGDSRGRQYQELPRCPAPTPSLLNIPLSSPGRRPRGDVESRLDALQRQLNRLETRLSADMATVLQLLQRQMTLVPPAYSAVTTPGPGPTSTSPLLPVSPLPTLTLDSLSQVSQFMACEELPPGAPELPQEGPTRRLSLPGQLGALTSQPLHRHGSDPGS

logD [9]	IC50 (Histamine H3 receptor [10])	Ki (Histamine H3 receptor [12])	Structure (SMILES)	IC50 [11]	further results
0.97	11 nM	–	CS(=O)(=O)N1CCC2(CC1)CC(C(=O)N1CCN(C3CCC3)CC1)C2	–	CL (Rattus norvegicus [1]): 69.8 mL/min/kg; half-life [2]: 24 min; Vd [3]: 1.4 L/kg; microsomal CLint [4]: 16 µL/min/mg; microsomal CLint [5]: 8.3 µL/min/mg; Papp A→B [6]: 19 ×10⁻⁶ cm/s; fraction unbound [7]: 0.67; solubility thermodynamic [8]: > 500 µM
2.09	–	–	O=C(c1ccccc1)N1CCC2(CC1)CC(C(=O)N1CCN(C3CCC3)CC1)C2	> 33000 nM	–
0.18	17 nM	3 nM	O=C(C1CC12CCN(C1CCOCC1)CC2)N1CCCN(C2CCC2)CC1 (racemic)	–	–
-0.89	0.8 nM	–	O=C(C1CC2(CCN(C3CCOCC3)CC2)C1)N1CCCN(C2CCC2)CC1	–	–
–	–	> 10000 nM	O=C(C1CC12CCC(C1CCCCC1)CC2)N1CCN(C2CCC2)CC1 (racemic)	–	solubility thermodynamic [8]: 1 µM (≈ 0.359 µg/mL)
–	340 nM	–	O=C(c1ccccc1)N1CCC2(CC1)CCN(C(=O)C1CCN(C3CCC3)CC1)C2	–	–
–	–	11 nM	O=C(C1CC12CCN(C1CCOCC1)CC2)N1CCN(C2CC2)CC1 (racemic)	–	microsomal CLint [4]: 20 µL/min/mg; microsomal CLint [5]: < 4 µL/min/mg; Papp A→B [6]: 8.4 ×10⁻⁶ cm/s; solubility thermodynamic [8]: > 500 µM
3.25	66 nM	–	O=C(C1CC2(CCN(c3ccccc3)CC2)C1)N1CCN(C2CCC2)CC1	> 33000 nM	–
1.63	12 nM	–	CC(C)N1CCCN(C(=O)C2CC3(CCN(C(=O)c4ccccc4)CC3)C2)CC1	> 33000 nM	–
3.63	–	1670 nM	O=C(C1CC12CCN(c1ccccc1)CC2)N1CCN(C2CCCCC2)CC1 (racemic)	–	–
–	1100 nM	1300 nM	CN1CCN(C(=O)C2CC23CCN(C2CCOCC2)CC3)CC1 (racemic)	–	–
-0.19	140 nM	–	CC(C)N1CCN(C(=O)N2CCC3(CCCN(C4CCOCC4)C3)C2)CC1 (stereo not drawn)	> 33000 nM	–
–	–	1.4 nM	O=C(C1CC12CCN(C1CCOCC1)CC2)N1CCN(C2CCCC2)CC1 (racemic)	–	microsomal CLint [4]: 43 µL/min/mg; microsomal CLint [5]: 7.2 µL/min/mg; fraction unbound [13]: 0.65; Papp A→B [6]: < 2.2 ×10⁻⁶ cm/s; fraction unbound [7]: 0.5; solubility thermodynamic [8]: > 500 µM
-1.09	–	8.4 nM	O=C(C1CC12CCN(C1CCOCC1)CC2)N1CCN(c2ccncc2)CC1 (racemic)	–	–
2.27	21 nM	–	O=C(N1CCN(C2CCC2)CC1)N1CCC2(CCN(S(=O)(=O)c3ccccc3)CC2)C1	–	–
0.74	19 nM	47 nM	CC(C)N1CCC2(CC1)CC2C(=O)N1CCN(C2CCCCC2)CC1 (racemic)	–	–
–	66 nM	67 nM	O=C(C1CC12CCN(C1CCC1)CC2)N1CCN(C2CCOCC2)CC1 (racemic)	–	–
2.81	–	103 nM	O=C(C1CC12CCN(Cc1ccccc1)CC2)N1CCN(C2CCCCC2)CC1 (racemic)	–	–
1.09	83 nM	55 nM	O=C(C1CC12CCN(c1ccncc1)CC2)N1CCN(C2CCCCC2)CC1 (racemic)	–	–

logD [9]	IC50 (Histamine H3 receptor [10])	Ki (Histamine H3 receptor [12])	Structure (SMILES)	IC50 [11]	further results
-1.78	14 nM	–	CC(C)N1CCCN(C(=O)C2CC3(CCN(C4CCOCC4)CC3)C2)CC1	–	–
1.74	6.5 nM	–	O=C(N1CCCN(C2CCC2)CC1)N1CCC2(CCCN(S(=O)(=O)c3ccccc3)C2)C1 (stereo not drawn)	> 33000 nM	–
0.23	4.4 nM	–	O=C(N1CCCN(C2CCC2)CC1)N1CCC2(CCCN(C3CCOCC3)C2)C1 (stereo not drawn)	> 33000 nM	–
0.74	12 nM	26 nM	O=C(C1CC12CCN(C1CCOCC1)CC2)N1CCN(C2CCCCC2)CC1 (racemic)	–	–
–	900 nM	97 nM	CC(C)N1CCN(C(=O)N2CC3(CCN(C4CCOCC4)CC3)C2)CC1	–	–
0.24	3.6 nM	1.3 nM	O=C(C1CC12CCN(C1CCOCC1)CC2)N1CCN(C2CCC2)CC1 (racemic)	–	microsomal CLint [4]: < 4 µL/min/mg; microsomal CLint [5]: 29 µL/min/mg; fraction unbound [13]: 0.8; Papp A→B [6]: 3.9 ×10⁻⁶ cm/s; fraction unbound [7]: 0.91; solubility thermodynamic [8]: > 500 µM; Activity (Histamine H3 receptor [14]): Active
-0.87	32 nM	–	CC(C)N1CCN(C(=O)N2CCC3(CCN(C4CCOCC4)CC3)C2)CC1	> 33000 nM	–
-1	360 nM	439 nM	O=C(C1CC12CCNCC2)N1CCN(C2CCCCC2)CC1 (racemic)	> 33000 nM	–
–	–	19 nM	O=C(C1CC12CCN(C1CCCCC1)CC2)N1CCN(C2CCCCC2)CC1 (racemic)	20800 nM	microsomal CLint [4]: 31 µL/min/mg; microsomal CLint [5]: 14 µL/min/mg; Ratio (MDCK): > 2; fraction unbound [13]: 0.62; Papp A→B [6]: < 1.7 ×10⁻⁶ cm/s; fraction unbound [7]: 0.81; solubility thermodynamic [8]: > 500 µM
1.22	3.6 nM	–	O=C(c1ccccc1)N1CCC2(CC1)CCN(C(=O)N1CCCN(C3CCC3)CC1)C2	> 33000 nM	–
–	16 nM	21 nM	O=C(C1CC12CCN(CCc1ccccc1)CC2)N1CCN(C2CCCCC2)CC1 (racemic)	–	–
1.8	13 nM	–	O=C(c1ccccc1)N1CCC2(CC1)CCN(C(=O)N1CCN(C3CCC3)CC1)C2	> 33000 nM	CL (Rattus norvegicus [15]): 91 mL/min/kg; half-life [16]: 66 min; Vd [17]: 3.7 L/kg; microsomal CLint [4]: 25 µL/min/mg; microsomal CLint [5]: 18 µL/min/mg; Ratio (MDCK): 4.5; Papp A→B [6]: 8.8 ×10⁻⁶ cm/s; solubility thermodynamic [8]: > 500 µM
–	–	65 nM	O=C(C1CC12CCN(C1CCOCC1)CC2)N1CCN(C2CCCCCC2)CC1 (racemic)	–	–
1.62	18 nM	–	O=C(c1ccccc1)N1CCC2(CCCN(C(=O)N3CCCN(C4CCC4)CC3)C2)CC1	–	–
0.8	3.2 nM	–	CC(C)S(=O)(=O)N1CCC2(CCN(C(=O)N3CCCN(C4CCC4)CC3)C2)CC1	> 33000 nM	CL (Rattus norvegicus [18]): 53 mL/min/kg; half-life [19]: 36 min; Vd [20]: 2.1 L/kg; microsomal CLint [4]: 34 µL/min/mg; microsomal CLint [5]: 20 µL/min/mg; Ratio (MDCK): 6; Papp A→B [6]: 7.8 ×10⁻⁶ cm/s; solubility thermodynamic [8]: > 500 µM
1.71	2.7 nM	–	O=C(N1CCCN(C2CCC2)CC1)N1CCC2(CCN(S(=O)(=O)c3ccccc3)CC2)C1	> 33000 nM	–
1.01	4 nM	–	O=C(c1ccccc1)N1CCCC2(CCN(C(=O)N3CCCN(C4CCC4)CC3)C2)C1 (stereo not drawn)	–	–
0.75	1.6 nM	–	O=C(C1CC2(CCN(C3CCOCC3)CC2)C1)N1CCN(C2CCCCC2)CC1	–	–
-0.46	6.3 nM	–	O=C(C1CC2(CCN(C3CCOCC3)CC2)C1)N1CCN2CCCCC2C1 (stereo not drawn)	–	–

Structure (SMILES)	logD [9]	IC50 (Histamine H3 receptor [10])	Ki (Histamine H3 receptor [12])	IC50 [11]	further results
CC(C)N1CCN(C(=O)C2CC23CCN(C2CCOCC2)CC3)CC1 (racemic)	–	3.2 nM	3 nM	–	microsomal CLint [4]: 24 µL/min/mg; microsomal CLint [5]: < 4 µL/min/mg; fraction unbound [13]: 0.69; Papp A→B [6]: 5.4 ×10⁻⁶ cm/s; fraction unbound [7]: 0.87; solubility thermodynamic [8]: > 500 µM
CC(C)N1CCN(C(=O)[C@@H]2CC23CCN(C2CCOCC2)CC3)CC1	-0.35	87 nM	16 nM	–	–
